Compound activity deposited in PubChem BioAssay by Johns Hopkins Ion Channel Center.
KCNQ1 act: human KCNQ1 channel potentiation or activation; P51787; CHO-K1 KCNQ1, thallium flux FluxOR fluorescence; stronger effect = higher value; B-score at 10 µM; hit rate 0.35% among 310,000; AID 2648;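 active means fluorescence ratio B-score, a plate-corrected score, at least three library SD, with initial intensity B-score within 5 SD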
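Doses: Single concentration per compound, DMSO matched to controls | Test system: KCNQ1-transfected CHO-K1 cells | Timing: 90 min dye loading and 20 min compound exposure, both at room temperature | Measured by: Kinetic FluxOR thallium fluorescence, 10-s 1-Hz baseline, 110-s post-stimulus read | Medium: Assay buffer with matched DMSO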
KCNK9 inh: human KCNK9 channel inhibition; B-score at 10 µM; Q9NPC2; hit rate 1.2% among 310,000; HEK293 KCNK9, FluxOR thallium flux fluorescence; stronger effect = lower value; AID 488922;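 active means ratio B-score over 3 SD below the library mean, with starting fluorescence within 5 SD of its mean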;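 further: negative B-score means less thallium flux so channel inhibition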
Target sequence (Q9NPC2 whole entry, looked up): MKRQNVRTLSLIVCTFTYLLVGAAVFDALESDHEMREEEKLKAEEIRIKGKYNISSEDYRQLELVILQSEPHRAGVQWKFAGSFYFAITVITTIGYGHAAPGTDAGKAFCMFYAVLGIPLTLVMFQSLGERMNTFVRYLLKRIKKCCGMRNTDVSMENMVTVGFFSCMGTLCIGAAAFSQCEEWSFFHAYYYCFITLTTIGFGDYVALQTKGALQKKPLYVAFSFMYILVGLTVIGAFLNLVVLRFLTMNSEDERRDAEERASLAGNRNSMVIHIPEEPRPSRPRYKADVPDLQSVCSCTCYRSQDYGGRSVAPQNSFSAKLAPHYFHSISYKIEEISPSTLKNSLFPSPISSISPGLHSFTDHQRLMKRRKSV
KCNK3 inh: human KCNK3 channel inhibition, primary screen; CHO-KCNK3 thallium flux, FluxOR fluorescence; stronger effect = lower value; B-score at 10 µM; hit rate 0.84% among 340,000; AID 602410;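 active means B-score under library mean minus 4 SD, starting fluorescence ratio at most library mean plus 5 SD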;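 further: more negative B-score means stronger inhibition of thallium flux through KCNK3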
hERG protect: shields human hERG channel from block by proarrhythmic agents. CHO-hERG, FluxOR thallium flux, dofetilide IC70 present. hit rate 0.51% among 310,000. activation (rescue from dofetilide block), less the hit threshold, % at 10 µM;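 active means activation above the mean of controls blocked by dofetilide plus 5 SD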;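 further: thallium influx through hERG after potassium depolarization seen as dye fluorescence rise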
Kir21 inh: blocks the mouse Kir2.1 inward-rectifier potassium channel; hit rate 0.85% among 310,000; P35561; AID 1672; HEK293-Kir2.1, FluxOR thallium flux fluorescence; stronger effect = lower value; B-score at 10 µM;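 active means fluorescence ratio B-score at or below minus 3 SD of library scores, with starting-brightness B-score within 2 SD, cut at about -4.2 in these data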;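 further: channel flux triggered by added potassium and thallium sulfate stimulus; B-score of peak minus minimum fluorescence over baseline after thallium stimulus; more negative B-score means stronger Kir2.1 block with less thallium influx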
KCNQ1 inh: blocks the human KCNQ1 potassium channel. P51787. CHO-K1 KCNQ1, FluxOR thallium flux fluorescence; stronger effect = higher value. B-score at 10 µM. hit rate 1.3% among 310,000. AID 2642;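 active means compounds whose thallium flux B-score, printed positive for inhibition, exceeds three library SD while starting fluorescence stays within three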;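 further: channel opened by potassium depolarization with thallium stimulus after 20 min compound exposure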
KCNK9 inh conf: human KCNK9 inhibitor confirmation; hit rate 43% among 4,900; inhibition, % at 10 µM; shares compounds with KCNK9 inh; HEK293 KCNK9 cells, FluxOR thallium flux fluorescence;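 active means thallium signal inhibited by more than 5 SD of the compound-free buffer control wells, on both duplicate plates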
Kir21 sel: mouse Kir2.1 off-target activity of KCNK9 modulators; Kir2.1 cells, FluxOR thallium flux fluorescence; hit rate 4% among 4,900; AID 492993; shares compounds with KCNK9 inh; inhibition, % at 10 µM;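 active means thallium signal drop more than 5 SD beyond the mean of the no-compound control wells, seen in both duplicate plates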;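 further: signal is fluorescence rise after thallium addition divided by baseline fluorescence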
KCNK9 uninduced: non-induced cell nonspecific activity of KCNK9 modulators. inhibition, % at 10 µM. non-induced KCNK9-HEK293, FluxOR thallium flux. AID 492997. hit rate 40% among 4,900. shares compounds with KCNK9 inh;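 active means thallium signal drop beyond 5 SD of the untreated control mean, on both duplicate plates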
Large screens that a line does not name were inactive (follow-up assays come after a bar, where shown); ! = not confirmed by another sample. This is a sample that favours compounds with a hit; in the whole collection about 3.8% have one here.

CN(CC(=O)Nc1cccc(F)c1)C(=O)c1ccccc1Cc1ccccc1	none
COc1ccc2ccccc2c1CNC(C)c1ccccc1 (configuration not stated)	Kir21 inh -5.5 | KCNK9 inh conf inactive | Kir21 sel inactive | KCNK9 uninduced inactive
S=C(c1ccc(-c2cc(Cl)ccc2Cl)o1)N1CCCCC1	KCNK9 inh -12 | KCNK9 inh conf 46% | Kir21 sel inactive | KCNK9 uninduced 42%
Cc1[nH]c2ccccc2c1C(c1ccncc1)N1CCCCC1 (configuration not stated)	none
Cc1cccc(C)c1NC(=O)C(C)c1ccc(-c2ccccc2)c(F)c1 (configuration not stated)	KCNK9 inh -10.4 | KCNK9 inh conf 47.0% | Kir21 sel inactive | KCNK9 uninduced 45.5%
CC(=O)C1=C(C)NC(SCC(=O)c2ccc(Cl)cc2Cl)=C(C#N)C1c1ccco1 (configuration not stated)	KCNK9 inh -10, KCNK3 inh -9.6 | KCNK9 inh conf 61% | Kir21 sel inactive | KCNK9 uninduced 36%
Cc1ccc(C(=O)NN2CC(O)=C(c3nc(-c4cccc([N+](=O)[O-])c4)cs3)C2=N)cc1	none
CC(c1ccccc1)n1c(-c2ccncc2)n[nH]c1=S (configuration not stated)	none
CCOc1ccccc1C(=O)Nc1ccccc1-c1ccccc1	KCNK9 inh -8.8 | KCNK9 inh conf 72% | Kir21 sel 38% | KCNK9 uninduced 25%
O=C(/C=C/c1cccc([N+](=O)[O-])c1)NCCSCc1ccc(Cl)cc1	KCNK9 inh -9 | KCNK9 inh conf 54% | Kir21 sel inactive | KCNK9 uninduced 32%
O=C(CCc1ccccc1)NNC(=O)c1ccc(F)cc1	none
O=C(OCc1ccccc1Cl)c1ccccc1C(=O)c1ccccc1	KCNK9 inh -8.7 | KCNK9 inh conf inactive | Kir21 sel 41% | KCNK9 uninduced 38%
CCOc1ncccc1C(=O)OCC(=O)Nc1ccc(C(C)C)cc1	none
CCCCNC(=S)N/N=C/C1=CCC2CC1C2(C)C (configuration not stated)	none | KCNK9 inh conf inactive | Kir21 sel inactive | KCNK9 uninduced inactive
CCOc1cc(CNCCN2CCOCC2)ccc1OCc1ccccc1Cl	none
O=S(=O)(NCc1csc(-c2cccs2)n1)c1cccs1	none
CCOc1ccccc1CNC(=O)CCc1cn(CC)c2ccccc12	Kir21 inh -5.9 | KCNK9 inh conf inactive | Kir21 sel inactive | KCNK9 uninduced inactive
CC1CCCN(C(=O)c2ccc(-c3ccccc3Cl)o2)C1 (configuration not stated)	none
O=C(COc1ccc2c(c1)CCC2)N1CCN(c2cccc(C(F)(F)F)c2)CC1	none | KCNK9 inh conf inactive | Kir21 sel inactive | KCNK9 uninduced inactive
c1csc(-c2nc3ccccn3c2NC2CCCCC2)c1	none
CC(C(=O)NC1CCCC1)N(C(=O)c1ccc(-c2ccccc2)[nH]1)c1ccccc1F (configuration not stated)	KCNQ1 inh 6 | KCNK9 inh conf inactive | Kir21 sel inactive | KCNK9 uninduced inactive
C=CCC1(CC=C)CCCN1C(=O)c1cc(COc2cccc(C(F)(F)F)c2)on1	none | KCNK9 inh conf inactive | Kir21 sel inactive | KCNK9 uninduced inactive
O=C(c1ccc(N2C(=O)C3CC=C(Cl)CC3C2=O)cc1)N1CCOCC1 (configuration not stated)	none
Brc1ccc(N/N=C(/N=Nc2nn[nH]n2)c2ccccc2)cc1	KCNQ1 inh 12 | KCNK9 inh conf inactive | Kir21 sel inactive | KCNK9 uninduced inactive
O=[N+]([O-])c1ccc(N/N=C\c2cccn2-c2ccccc2)nc1	KCNK9 inh -12, KCNK3 inh -9.78 | KCNK9 inh conf 65.0% | Kir21 sel inactive | KCNK9 uninduced 61.5%
O=C(CSc1nc(N2CCCCC2)nc(N2CCCCC2)n1)N1CCN(c2ccccc2)CC1	none | KCNK9 inh conf inactive | Kir21 sel inactive | KCNK9 uninduced inactive
O=C(c1cc(COc2c(F)cccc2F)on1)N1CCC(c2ccccc2Cl)C1 (configuration not stated)	none | KCNK9 inh conf inactive | Kir21 sel 43.0% | KCNK9 uninduced inactive
O=C(Nc1ccc(F)cc1)c1nc(S(=O)(=O)Cc2ccccc2)ncc1Cl	KCNK9 inh -9 | KCNK9 inh conf 47% | Kir21 sel inactive | KCNK9 uninduced inactive
CC(=O)n1cc([C@@H]2C=C(C(=O)NCc3ccccc3)O[C@H](OCCCCO)C2)c2ccccc21	none
O=c1c2ccccc2nc(SCc2cccc(F)c2)n1Cc1ccco1	KCNK9 inh -15.7 | KCNK9 inh conf 55.0% | Kir21 sel inactive | KCNK9 uninduced 53.5%
O=S(=O)(c1ccccc1)N1CCN(Cc2ccccc2)CC1	none
COc1cc(CNC2CCCCCCC2)cc(Cl)c1OC	none
Cc1ccc(C2(C)NC(=O)N(CC(=O)Nc3ccc(Cl)c(S(=O)(=O)N4CCCCC4)c3)C2=O)cc1 (configuration not stated)	none
CN(C)c1ccc(N=c2sc3ccccc3n2C)cc1	none | KCNK9 inh conf inactive | Kir21 sel inactive | KCNK9 uninduced inactive
CCCCC(=O)Nc1ccccc1C(=O)OCC(=O)c1ccc2c(c1)OCCO2	KCNK9 inh -19 | KCNK9 inh conf 78% | Kir21 sel inactive | KCNK9 uninduced 43%
O=c1c(C/C=C/c2ccccc2)c(O)ccn1CCc1c[nH]c2ccccc12	none | KCNK9 inh conf inactive | Kir21 sel inactive | KCNK9 uninduced inactive
O=C(c1cc(COc2c(F)cccc2F)on1)N1CCC(c2ccccc2F)C1 (configuration not stated)	none | KCNK9 inh conf inactive | Kir21 sel inactive | KCNK9 uninduced inactive
O=C(COc1ccc2ccccc2c1)N1c2ccccc2Sc2ccccc21	KCNK9 inh -12.8 | KCNK9 inh conf 55.5% | Kir21 sel inactive | KCNK9 uninduced 45.5%
Cc1ccc(C)c2c1cc(C)c1nnc(SCC(=O)Nc3nc4c(s3)CCCC4)n12	none
Clc1ccc(-c2nnc(CCc3ccccc3)o2)c(Cl)c1	none | KCNK9 inh conf inactive | Kir21 sel inactive | KCNK9 uninduced inactive
Cc1ccc2nc(-c3ccccc3)c(CN3CCN(c4ccccc4F)CC3)n2c1	none | KCNK9 inh conf inactive | Kir21 sel inactive | KCNK9 uninduced inactive
CCOc1cc(/C=C2/C(=N)N3C(=NC2=O)SN=C3S(C)(=O)=O)ccc1OS(=O)(=O)c1ccccc1	none | KCNK9 inh conf inactive | Kir21 sel inactive | KCNK9 uninduced inactive
CCN(C(=O)COC(=O)c1ccc(Cl)cc1N)C1CCCCC1	none | KCNK9 inh conf inactive | Kir21 sel inactive | KCNK9 uninduced inactive
COc1cc(CN2CCN(Cc3ccc(C(F)(F)F)cc3)CC2)cc(OC)c1OC	none | KCNK9 inh conf inactive | Kir21 sel inactive | KCNK9 uninduced inactive
COc1ccc(Br)cc1C(=O)Nc1cccc(-c2nnc(-c3ccco3)o2)c1	KCNK9 inh -12 | KCNK9 inh conf 60% | Kir21 sel inactive | KCNK9 uninduced inactive
